# High-throughput results (PubChem BioAssay)
# Sampled rows, rich in hits. Any-hit rate of the full collection: about 2.1%.
# CXCR6 block = CXCR6 receptor inhibitors, primary screen, cell-based, beta-arrestin, luminescence, CHO-K1 PathHunter, 1536-well; C-X-C chemokine receptor type 6 (Homo sapiens), O00574; inhibition, % at 20 µM; actives 0.36% (n = 360,000); AID 602244, 2012; in the data active = inhibition above about 34%, passing the limit was not always enough;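 note: antagonist mode with CXCL16 agonist at 10 nM final; 0% = 10 nM CXCL16 with DMSO and 100% = unstimulated wells without agonist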
# HTR2A ag = mouse Htr2a agonists via beta-arrestin recruitment, primary screen, cell-based, luminescence; 5-hydroxytryptamine receptor 2A (Mus musculus), P35363; CHO-K1 mHTR2A beta-arrestin complementation; percent of 30 µM serotonin response; activation, % at 7.6 µM; actives 0.66% (n = 360,000); AID 624169, 2012;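 active = activation above a run cutoff, the mean activation of all tested compounds plus 3 SD, cut at about 14% in these data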;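 note: 0% = plate median of compound wells and 100% = 30 µM serotonin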
# EBI2 antag = EBI2 receptor antagonists, beta-arrestin recruitment, primary screen, cell-based, luminescence, 7a,25-OHC stimulation, uHTS; G-protein coupled receptor 183 (Homo sapiens), P32249; actives 0.81% (n = 360,000); AID 651636, 2012; 7a,25-OHC stimulated; inhibition, % at 5 µM; in the data active = inhibition above about 38%;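 note: enzyme fragment complementation signal reports receptor beta-arrestin coupling in cells; 0% = agonist plus DMSO wells and 100% = wells without agonist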
# APJ agonist = agonists of human apelin receptor APJ, primary screen, CHO-K1 cells, PathHunter beta-arrestin, luminescence. 0% DMSO wells, 100% apelin. P35414. AID 2520, 2010. activation, % at 20 µM. actives 0.11% (n = 330,000);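 active = activation more than six SD over the plate average, tested at 20 µM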;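 note: 0% = DMSO alone and 100% = apelin-13 at 10 nM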
#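 Material: CHO-K1 APJ beta-arrestin complementation cell line; Input: cell density 1000 per well; Incubation: compound stimulation 90 min at 25 °C, detection 60 min; Signal: luminescence from split beta-galactosidase complementation, Galacton Star/Emerald II substrate; Controls: DMSO-only wells as negative, 10 nM Apelin-13 as positive control.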
# CCR6 antag = CCR6 receptor antagonists, primary screen, cell-based, CHO-K1, luminescence, beta-arrestin, uHTS; inhibition, % at 20 µM; C-C chemokine receptor type 6 (Homo sapiens), P51684; actives 0.49% (n = 340,000); AID 493098, 2011; CHO-K1 CCR6 PathHunter beta-arrestin, CCL20-stimulated;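 active = compounds whose inhibition of the agonist-driven luminescence signal at 20 µM reaches about 50%, limit read from the data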;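 note: cells stimulated with CCL20 at 14 nM final; plate controls were DMSO with CCL20 for no effect and DMSO without agonist for full effect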
# APJ antagonist = antagonists of human apelin receptor APJ, primary screen, CHO-K1 cells, beta-arrestin complementation, luminescence; inhibition, % at 20 µM; actives 0.32% (n = 330,000); P35414;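 active = inhibition above about 40% at 20 µM, limit read from the data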;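 note: cells challenged with 10 nM apelin-13 agonist together with compound; plate controls were apelin-13 plus DMSO wells for no effect and DMSO wells lacking apelin-13 for full effect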
# OPRM1 ag = OPRM1 agonists via beta-arrestin recruitment, confirmation, counter-screen for mouse HTR2A agonist project, cell-based, luminescence, single concentration. shares compounds with HTR2A ag. U2OS OPRM1 beta-arrestin PathHunter; DMSO 0%, DAMGO 9.3 µM 100%. activation, % at 9.3 µM. actives 5.3% (n = 2,300). AID 624380, 2012;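 active = mean activation above the mean of DMSO-only wells plus 3 SD, cut at about 0.5% in these data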
# Target sequence (P35372 whole entry, looked up): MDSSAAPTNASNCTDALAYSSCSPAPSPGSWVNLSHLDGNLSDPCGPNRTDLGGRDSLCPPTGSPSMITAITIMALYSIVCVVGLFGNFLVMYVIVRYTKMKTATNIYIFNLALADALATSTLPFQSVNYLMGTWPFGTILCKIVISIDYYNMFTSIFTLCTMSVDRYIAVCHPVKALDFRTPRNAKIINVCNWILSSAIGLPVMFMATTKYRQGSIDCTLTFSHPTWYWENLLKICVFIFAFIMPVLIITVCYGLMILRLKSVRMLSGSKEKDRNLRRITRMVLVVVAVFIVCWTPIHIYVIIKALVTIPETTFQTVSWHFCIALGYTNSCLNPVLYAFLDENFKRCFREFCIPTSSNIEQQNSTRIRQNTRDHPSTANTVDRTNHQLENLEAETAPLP
# m5-HT2A ag conf = mouse HTR2A agonists, beta-arrestin recruitment, confirmation, cell-based, luminescence, CHO-K1 PathHunter, triplicate. actives 19% (n = 2,300). shares compounds with HTR2A ag. DMSO 0%, 30 µM serotonin 100%. activation, % at 7.6 µM;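 active = mean activation across triplicates above the hit threshold derived in the original primary screen, cut at about 15% in these data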
# Active calls of the source: *; nt = not tested or not shown.
SMILES,CXCR6 block,HTR2A ag,EBI2 antag,APJ agonist,CCR6 antag,APJ antagonist,OPRM1 ag,m5-HT2A ag conf
Cc1c(Cc2ccc3c(c2)OCO3)sc(NC(=O)c2ccccc2)c1C(N)=O,-2,15*,7,-1,12,-3,0,2
CC(=O)O[C@H]1[C@@H](O)[C@H](O)[C@H](Oc2c(O)c(C)c3c4c2[C@@H](C)CC[C@@H]4[C@@H](C)C[C@@H]3C=C(C)C)O[C@H]1C,-2,1,10,nt,nt,nt,nt,nt
CCN(CC)C(=O)Cn1cc(C(=O)C(=O)N2CCN(C)CC2)c2ccccc21,-3,16*,3,-5,3,8,-1,0
Oc1ccccc1-c1nc(NCC2CCCO2)c2ccccc2n1 (stereo not given),-9,-1,-2,-2,-14,4,nt,nt
O=C1CN(N=Cc2ccco2)C(=O)N1,5,-4,-1,nt,3,nt,nt,nt
Cc1cccc(C(C)C)c1NC(=O)COC(=O)CN1C(=O)C2CC=CCC2C1=O (stereo not given),7,20*,-19,-3,11,10,0,6
COc1cc2c(cc1O)[C@@H]1Cc3cc(OC)c(OC)cc3C(C2)N1C,-3,-3,-2,7,-2,-67,nt,nt
C=CCN(CC=C)Cc1cc(=O)oc2ccc3ccccc3c12,8,-5,6,nt,nt,nt,nt,nt
COc1ccc(N2CCN(c3cc(=O)n(Cc4ccc(F)cc4)c(=O)[nH]3)CC2)cc1,-2,16*,0,-1,-2,12,-1,-1
Cc1cc(C(=O)Nc2cc(C)n(Cc3ccc(Cl)cc3)n2)no1,3,4,7,-2,-6,11,nt,nt
O=S(=O)(NCC1CCCO1)c1ccc2oc3ccc(S(=O)(=O)NCC4CCCO4)cc3c2c1 (stereo not given),-9,-4,-13,0,6,-6,nt,nt
CCOC(=O)CC1(NC(=O)c2cc(COc3cccc(OC)c3)on2)CCCCC1,-3,15*,5,2,1,0,-1,-5
Cn1c(=O)[nH]c(=O)c2c1nc(N1CCNCC1)n2Cc1ccccc1,5,-2,7,-1,7,10,nt,nt
C[C@]12c3[nH]c4ccc(Cl)cc4c3CCN1C(=O)[C@@H](CC(=O)NCCC1=CCCCC1)C[C@@H]2C(=O)N1CCOCC1,-3,23*,13,nt,22,nt,-1,-6
C[C@@H]1O[C@@H](O[C@H]2[C@H](Oc3cc(O)c4c(c3)OC(c3ccc(O)cc3)CC4=O)O[C@H](CO)[C@@H](O)[C@@H]2O)[C@H](O)[C@H](O)[C@H]1O (stereo not given in full),0,4,2,-3,10,2,nt,nt
O=c1oc2ccccc2n1Cc1ccccc1Cl,3,0,0,-2,6,-4,nt,nt
CC1CCN(CCCNC(=O)CCc2nnc3n(CCc4ccccc4)c(=O)c4ccccc4n23)CC1,3,-8,3,-3,12,21,nt,nt
Cc1cc(NC(=O)c2ccccc2F)n(-c2nc3ccccc3[nH]2)n1,11,1,-1,-2,24,33,nt,nt
O=C(NC1CCCCC1)C(c1ccncc1)n1c(=O)c(-c2cc3ccccc3[nH]2)nc2ccccc21 (stereo not given),nt,16*,-7,nt,nt,nt,0,5
CC[N+](C)(CC)CC(O)COCC1COc2ccccc2O1 (stereo not given),-2,16*,-2,-1,-5,-10,-1,-2
CC(C)C[C@H](NC(=O)c1[nH]cnc1C(=O)Nc1ccccc1)C(=O)OC(C)(C)C,17,16*,-19,0,13,14,0,-6
